Three molecules from article PMC5259643 (Journal of Veterinary Internal Medicine, 2017) can be followed below.

Assay [1] concerns the target Steroidogenic factor‐1 (SF‐1) (Canis lupus familiaris, UniProt A0A5K7W231). Description: Cortisol and mRNA in normal canine primary adrenocortical cell suspensions. The assay is classed as cell-based, dogs. The conditions noted are these: 10^‐8 to 10^‐5 M. In a few lines:
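Primary adrenocortical cells from normal canine adrenals were cultured as suspensions, with synthetic ACTH added to mimic hypercortisolism. Cells were exposed to SF-1 inverse agonists, with a DMSO vehicle control. Cortisol was measured in the culture media. RT-qPCR gave relative mRNA expression of steroidogenic enzymes, SF-1 and MC2R.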

The nature of assay [2]: Hypothyroidism after low‐dose radioiodine in hyperthyroid cats. Type of assay: in vivo. The conditions noted are these: 30 hypothyroid cats supplemented. In short, it runs like this: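 Hyperthyroid cats successfully treated with low-dose 131I (n = 569) had serum T4 and TSH measured at 1, 3, 6, 12 and ≥18 months after treatment. Cats that developed high TSH were classed as overtly hypothyroid if T4 was low, or subclinically hypothyroid if T4 was normal.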

The nature of assay [3]: Simvastatin in dogs with hyperlipidemia. The conditions noted are these: three months; n = 5; range 181–399. Type of assay: in vivo.

Chain of Steroidogenic factor‐1 (SF‐1) (A0A5K7W231 1-461): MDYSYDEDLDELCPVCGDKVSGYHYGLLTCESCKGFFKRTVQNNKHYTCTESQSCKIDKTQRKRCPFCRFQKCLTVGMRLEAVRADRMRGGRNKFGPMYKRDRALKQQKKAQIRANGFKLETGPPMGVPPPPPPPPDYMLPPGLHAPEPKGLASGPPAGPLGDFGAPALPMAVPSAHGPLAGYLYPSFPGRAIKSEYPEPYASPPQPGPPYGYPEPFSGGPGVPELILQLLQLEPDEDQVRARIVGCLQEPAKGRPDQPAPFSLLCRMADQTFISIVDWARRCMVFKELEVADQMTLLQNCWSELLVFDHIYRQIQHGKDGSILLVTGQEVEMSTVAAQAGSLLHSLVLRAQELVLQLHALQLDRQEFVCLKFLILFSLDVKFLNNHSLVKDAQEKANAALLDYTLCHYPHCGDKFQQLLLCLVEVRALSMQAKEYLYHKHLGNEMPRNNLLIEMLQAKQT

As to `CCOC(=O)C(C)Oc1cccc2c(=O)n(CC(=O)Nc3ccc4c(c3)OCCO4)ccc12` (stereo not drawn) [IsoqA], the “effect on cortisol production” value in assay [1] is “no significant effect on cortisol production”.
As to `N[C@@H](Cc1cc(I)c(Oc2cc(I)c(O)c(I)c2)c(I)c1)C(=O)O` [Levothyroxine], in assay [2], the “serum TSH and creatinine” value is “significantly decreased both serum TSH and creatinine concentrations”.
In the case of `CCC(C)(C)C(=O)O[C@H]1C[C@@H](C)C=C2C=C[C@H](C)[C@H](CC[C@@H]3C[C@@H](O)CC(=O)O3)[C@H]21` [simvastatin], in assay [3], the plasma cholesterol is 298 ± 109.9.
